Data as given in PubChem BioAssay AID624083 (The Scripps Research Institute Molecular Screening Center, 2012).

Biological target: VIM-2 metallo-beta-lactamase (Pseudomonas aeruginosa)
Experiment: inhibition constants against purified VIM-2 enzyme – biochemical, absorbance, probe candidates and analogs, late-stage follow-up (AID 624083)
Conditions: recombinant VIM-2, nitrocefin hydrolysis absorbance 495 nm
Outline: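 Assay system: VIM-2 enzyme; compound: inhibitor concentration series crossed with varied substrate; incubation: enzyme reaction at room temperature; detection: absorbance at 495 nm tracking nitrocefin turnover over time; evaluation: Ki from mixed-inhibition regression; replication: duplicates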

CN1CCN(NC(=O)CN2C(=O)/C(=C/c3c(Cl)ccc(Cl)c3Cl)SC2=S)CC1
Ki: 183 nM

CN1CCN(NC(=O)CN2C(=O)/C(=C/c3c(Cl)cccc3Cl)SC2=S)CC1
Ki: 1780 nM
